From ChEMBL document CHEMBL1817559, “Synthesis and biological evaluation of HQCAs with aryl or benzyl substituents on N-1 position as potential HIV-1 integrase inhibitors” (Bioorg Med Chem, 2011)

Tests used:
[1] = Selectivity index, ratio of CC50 for human C8166 cells to EC50 for wild type HIV1 LAI-3B; type: toxicity, cell-based; details: read-out: Ratio CC50/EC50
Outline: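 Ratio CC50/EC50, where CC50 is from MTT viability of uninfected C8166 cells and EC50 is 50% protection of wild-type HIV-1 IIIB-infected C8166 cells from cytopathogenicity (MTT); inputs are means of at least two experiments.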

[2] = test system: Human immunodeficiency virus 1; test: Antiviral activity against wild type HIV1 LAI-3B infected in human C8166 cells assessed as inhibition of virus-induced cytopathic effect by MTT assay; type: functional, organism-based; details: Human immunodeficiency virus 1, LAI-3B
Outline: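 C8166 cells infected with wild-type HIV-1 LAI (strain IIIB); EC50 = concentration protecting cells from viral cytopathogenicity by 50%, read by MTT; means of at least two separate experiments.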

[3] = Cytotoxicity against human C8166 cells by MTT assay; type: cell-based
Outline: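 Normal uninfected C8166 cells; MTT viability readout; CC50 = concentration reducing viability by 50%; means of at least two separate experiments.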

[4] = test system: Human immunodeficiency virus 1; test: Antiviral activity against HIV1 A17 harboring reverse transcriptase Y181C mutant infected in human C8166 cells assessed as inhibition of virus-induced cytopathic effect by MTT assay; type: functional, organism-based; details: Human immunodeficiency virus 1, A17, C8166
Outline: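 C8166 cells infected with mutant HIV-1 strain A17; protection from viral cytopathogenicity read by MTT. EC50 is the compound concentration that protects cells from viral cytopathic effect by 50%. Values are means of at least two separate experiments.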

SMILES	selectivity ratio [1]	EC50 [2]	CC50 [3]	EC50 [4]
O=C(O)c1cn(-c2ccccc2)c2ccc(Cc3cccc(Cl)c3F)c(O)c2c1=O	1.26	308 µM	388 µM	
Cc1cccc(-n2cc(C(=O)O)c(=O)c3c(O)c(Cc4cccc(Cl)c4F)ccc32)c1	3.49	20.5 µM	71.5 µM	43.7 µM
Cc1ccc(-n2cc(C(=O)O)c(=O)c3c(O)c(Cc4cccc(Cl)c4F)ccc32)cc1	54.2	3.58 µM	194 µM	67.9 µM
Cc1ccc(-n2cc(C(=O)O)c(=O)c3c(O)c(Cc4cccc(Cl)c4F)ccc32)cc1C	12.7	24.9 µM	316 µM	32.8 µM
O=C(O)c1cn(-c2ccc(Br)cc2)c2ccc(Cc3cccc(Cl)c3F)c(O)c2c1=O	11.9	7.12 µM	85 µM	33.2 µM
O=C(O)c1cn(Cc2ccccc2)c2ccc(Cc3ccccc3F)c(O)c2c1=O	7.49	20.9 µM	156 µM	51.2 µM
O=C(O)c1cn(Cc2ccccc2)c2ccc(Cc3cccc(Cl)c3F)c(O)c2c1=O	6.42	3.17 µM	20.3 µM	17.9 µM
Cc1ccc(Cn2cc(C(=O)O)c(=O)c3c(O)c(Cc4cccc(Cl)c4F)ccc32)cc1	46	5.55 µM	256 µM	29.2 µM
O=C(O)c1cn(Cc2ccccc2F)c2ccc(Cc3ccccc3F)c(O)c2c1=O	10.4	6.46 µM	67.1 µM	27.2 µM
O=C(O)c1cn(Cc2ccccc2F)c2ccc(Cc3cccc(Cl)c3F)c(O)c2c1=O	13.7	3.27 µM	44.9 µM	24.2 µM
O=C(O)c1cn(Cc2cccc(F)c2)c2ccc(Cc3cccc(Cl)c3F)c(O)c2c1=O	14	4.93 µM	69 µM	19.1 µM
O=C(O)c1cn(Cc2ccc(F)cc2)c2ccc(Cc3cccc(Cl)c3F)c(O)c2c1=O	7.04	9.34 µM	65.8 µM	22.5 µM
O=C(O)c1cn(Cc2ccc(F)c(F)c2)c2ccc(Cc3cccc(Cl)c3F)c(O)c2c1=O	12.4	5.74 µM	71.4 µM	24.2 µM
CC(C)[C@@H](CO)n1cc(C(=O)O)c(=O)c2c(O)c(Cc3cccc(Cl)c3F)ccc21				0.085 µM
COc1cc2c(cc1Cc1cccc(Cl)c1F)c(=O)c(C(=O)O)cn2[C@H](CO)C(C)C [ELVITEGRAVIR]				0.001 µM
